Laboratory results taken from ChEMBL document CHEMBL4304798, “Iterative Optimization of the Cyclic Peptide SFTI-1 Yields Potent Inhibitors of Neutrophil Proteinase 3” (ACS Med Chem Lett, 2019).
Activity calls are given as the source filed them. The rule behind the calls is not given here. Positions of bridges follow the written chain, without caps; N, C: chain ends. Non-standard residues stand in square brackets, D forms with d. Residues, ends and D or L forms follow the SMILES beside them. ξ: configuration not given here. *: point of attachment. ClZ = O=C(OCc1ccccc1Cl)*; ξAbu = CCC(N)C(=O)O

Key:
[1] = Stability in human serum at 400 uM measured after 2 hrs by RP-HPLC analysis; format: ADME, cell-free
Method in brief: (§1)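 Peptides incubated in human serum at 37 °C and sampled over time. Values are mean ± SEM from three experiments.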

[2] = target: T1, Myeloblastin (Homo sapiens) (UniProt P24158); assay: Competitive inhibition of purified human proteinase 3 at 160 nM using MeOSuc-AAPV-MCA as substrate by fluorescence based assay
T1 sequence (whole entry): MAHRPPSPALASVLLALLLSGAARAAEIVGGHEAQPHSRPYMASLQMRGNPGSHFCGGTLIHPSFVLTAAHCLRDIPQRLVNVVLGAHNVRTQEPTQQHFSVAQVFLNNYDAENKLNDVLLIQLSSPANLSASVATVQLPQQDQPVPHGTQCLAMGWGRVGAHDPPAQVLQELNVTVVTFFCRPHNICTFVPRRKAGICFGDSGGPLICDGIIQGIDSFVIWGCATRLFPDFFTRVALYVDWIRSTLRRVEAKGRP
Method in brief: (§2)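 Competitive inhibition screen against PR3, with each peptide variant tested at two fixed inhibitor concentrations.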

[3] = target: T1, Myeloblastin (Homo sapiens); assay: Competitive inhibition of purified human proteinase 3 at 40 nM using MeOSuc-AAPV-MCA as substrate by fluorescence based assay; method in brief: as §2
Cathepsin G = target: T2, Cathepsin G (Homo sapiens, UniProt P08311); assay: Inhibition of human Cathepsin G using Suc-AAPF-MCA as substrate by fluorescence based assay
T2 sequence (P08311 whole entry): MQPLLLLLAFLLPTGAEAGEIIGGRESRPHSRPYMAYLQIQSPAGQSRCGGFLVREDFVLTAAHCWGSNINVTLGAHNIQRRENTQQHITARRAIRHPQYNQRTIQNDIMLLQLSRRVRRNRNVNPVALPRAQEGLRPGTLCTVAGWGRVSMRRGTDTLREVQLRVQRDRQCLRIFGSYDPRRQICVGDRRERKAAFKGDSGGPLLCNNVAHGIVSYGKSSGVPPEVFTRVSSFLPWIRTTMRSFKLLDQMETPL

Prothrombin = Prothrombin (Homo sapiens, UniProt P00734); assay: Inhibition of recombinant human alpha thrombin using Boc-VPR-MCA as substrate by fluorescence based assay
Trypsin = Trypsin (Homo sapiens, UniProt P07477+P07478+P35030); assay: Inhibition of recombinant human trypsin using Boc-VPR-MCA as substrate by fluorescence based assay; format: protein assay
Chymase = target: T3, Chymase (Homo sapiens, UniProt P23946); assay: Inhibition of recombinant human chymase expressed in Pichia pastoris using NleTDY-pNA as substrate by fluorescence based assay
T3 sequence (P23946 whole entry): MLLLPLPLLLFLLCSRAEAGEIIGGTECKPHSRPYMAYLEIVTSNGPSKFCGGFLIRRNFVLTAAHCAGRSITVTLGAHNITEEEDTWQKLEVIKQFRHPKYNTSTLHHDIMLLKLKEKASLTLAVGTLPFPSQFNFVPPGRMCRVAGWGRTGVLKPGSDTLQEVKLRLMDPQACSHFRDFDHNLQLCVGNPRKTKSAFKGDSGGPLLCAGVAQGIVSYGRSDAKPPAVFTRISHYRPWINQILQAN

Myeloblastin = target: T4, Myeloblastin (Homo sapiens, UniProt P24158); assay: Inhibition of purified human proteinase 3 using MeOSuc-AAPV-MCA as substrate by fluorescence based assay
T4 sequence (P24158 whole entry): T1 sequence (whole entry)

[4] = Stability in human serum at 400 uM measured after 24 hrs by RP-HPLC analysis; format: ADME, cell-free; conditions: read-out: Stability; method in brief: as §1
Neutrophil elastase = target: T5, Neutrophil elastase (Homo sapiens, UniProt P08246); assay: Inhibition of human neutrophil elastase using MeOSuc-AAPV-MCA as substrate by fluorescence based assay
T5 sequence (P08246 whole entry): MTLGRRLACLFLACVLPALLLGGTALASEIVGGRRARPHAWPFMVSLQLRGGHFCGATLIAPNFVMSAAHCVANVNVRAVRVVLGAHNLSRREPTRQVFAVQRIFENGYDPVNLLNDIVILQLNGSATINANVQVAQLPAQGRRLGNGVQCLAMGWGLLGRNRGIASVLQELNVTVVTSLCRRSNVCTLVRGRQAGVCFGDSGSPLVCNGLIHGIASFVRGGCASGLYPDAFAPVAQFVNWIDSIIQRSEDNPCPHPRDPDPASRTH

Chymotrypsin = Chymotrypsin (Homo sapiens, UniProt Q99895+P17538+P40313+Q6GPI1); assay: Inhibition of human chymotrypsin using Suc-AAPF-MCA as substrate by fluorescence based assay; format: protein assay
[5] = target: T6, Neutrophil elastase (Homo sapiens) (UniProt P08246); assay: Inhibition of human neutrophil elastase at 2.5 to 40 nM using MeOSuc-AAPV-MCA as substrate by fluorescence based assay
T6 sequence (whole entry): T5 sequence (P08246 whole entry)

SMILES	inhibition activity (active/inactive) [2]	IC50 (Cathepsin G)	IC50 (Prothrombin)	IC50 (Trypsin)	IC50 (Chymase)	Ki (Myeloblastin)	remaining at 24 h, 400 µM [4]	Ki (Neutrophil elastase)	further results
CC[C@H](C)[C@@H]1NC(=O)[C@@H]2CCCN2C(=O)[C@@H]2CCCN2C(=O)[C@H]([C@@H](C)CC)NC(=O)[C@H](CO)NC(=O)[C@H](CCCCN)NC(=O)[C@H]([C@@H](C)O)NC(=O)[C@@H](NC(=O)[C@H](CCCNC(=N)N)NC(=O)CN)CSSC[C@@H](C(=O)N[C@@H](Cc2ccccc2)C(=O)N2CCC[C@H]2C(=O)N[C@@H](CC(=O)O)C(=O)O)NC1=O	–	–	–	–	–	–	–	–	Stability [1]: Unstable
CCC1NC(=O)[C@H](CC(=O)O)NC(=O)[C@@H]2CSSC[C@H](NC(=O)[C@H]([C@@H](C)CC)NC(=O)[C@@H]3CCCN3C(=O)[C@@H]3CCCN3C(=O)[C@H](CC(=O)O)NC(=O)[C@H](CO)NC1=O)C(=O)N[C@@H](CC(N)=O)C(=O)N1CCC[C@H]1C(=O)N[C@@H](CC(N)=O)C(=O)NCC(=O)N[C@@H]([C@@H](C)O)C(=O)N2 (stereo partly drawn) (HELM PEPTIDE1{C.D.[CCC(N[*:1])C(=O)[*:2]].S.D.P.P.I.C.N.P.N.G.T}$PEPTIDE1,PEPTIDE1,1:R3-9:R3|PEPTIDE1,PEPTIDE1,1:R1-14:R2$$$V2.0)	Active	–	–	–	–	–	–	–	–
CCC1NC(=O)[C@H](CC(=O)O)NC(=O)[C@@H]2CSSC[C@H](NC(=O)[C@H]([C@@H](C)CC)NC(=O)[C@@H]3CCCN3C(=O)[C@@H]3CCCN3C(=O)[C@H](Cc3ccc(O)cc3)NC(=O)[C@H](CO)NC1=O)C(=O)N[C@@H](CC(N)=O)C(=O)N1CCC[C@H]1C(=O)N[C@@H](CC(N)=O)C(=O)NCC(=O)N[C@@H]([C@@H](C)O)C(=O)N2 (stereo partly drawn) (HELM PEPTIDE1{C.D.[CCC(N[*:1])C(=O)[*:2]].S.Y.P.P.I.C.N.P.N.G.T}$PEPTIDE1,PEPTIDE1,1:R3-9:R3|PEPTIDE1,PEPTIDE1,1:R1-14:R2$$$V2.0)	Active	–	–	–	–	–	–	–	–
CCC1NC(=O)[C@H](Cc2ccc(O)cc2)NC(=O)[C@@H]2CSSC[C@H](NC(=O)[C@H]([C@@H](C)CC)NC(=O)[C@@H]3CCCN3C(=O)[C@@H]3CCCN3C(=O)[C@H](CC(=O)O)NC(=O)[C@H](CO)NC1=O)C(=O)N[C@@H](CC(N)=O)C(=O)N1CCC[C@H]1C(=O)N[C@@H](CC(N)=O)C(=O)NCC(=O)N[C@@H]([C@@H](C)O)C(=O)N2 (stereo partly drawn) (HELM PEPTIDE1{C.N.P.N.G.T.C.Y.[CCC(N[*:1])C(=O)[*:2]].S.D.P.P.I}$PEPTIDE1,PEPTIDE1,1:R3-7:R3|PEPTIDE1,PEPTIDE1,1:R1-14:R2$$$V2.0)	Active	–	–	–	–	–	–	–	–
CCC1NC(=O)[C@H](Cc2ccc(O)cc2)NC(=O)[C@@H]2CSSC[C@H](NC(=O)[C@H]([C@@H](C)CC)NC(=O)[C@@H]3CCCN3C(=O)[C@@H]3CCCN3C(=O)[C@H](CCC(=O)O)NC(=O)[C@H](CO)NC1=O)C(=O)N[C@@H](CC(N)=O)C(=O)N1CCC[C@H]1C(=O)N[C@@H](CC(N)=O)C(=O)NCC(=O)N[C@@H]([C@@H](C)O)C(=O)N2 (stereo partly drawn) (HELM PEPTIDE1{C.N.P.N.G.T.C.Y.[CCC(N[*:1])C(=O)[*:2]].S.E.P.P.I}$PEPTIDE1,PEPTIDE1,1:R3-7:R3|PEPTIDE1,PEPTIDE1,1:R1-14:R2$$$V2.0)	Active	–	–	–	–	–	–	–	–
CCC1NC(=O)[C@H](Cc2ccc(O)cc2)NC(=O)[C@@H]2CSSC[C@H](NC(=O)[C@H]([C@@H](C)CC)NC(=O)[C@@H]3CCCN3C(=O)[C@@H]3CCCN3C(=O)[C@H](Cc3c[nH]c4ccccc34)NC(=O)[C@H](CO)NC1=O)C(=O)N[C@@H](CC(N)=O)C(=O)N1CCC[C@H]1C(=O)N[C@@H](CC(N)=O)C(=O)NCC(=O)N[C@@H]([C@@H](C)O)C(=O)N2 (stereo partly drawn) (HELM PEPTIDE1{C.N.P.N.G.T.C.Y.[CCC(N[*:1])C(=O)[*:2]].S.W.P.P.I}$PEPTIDE1,PEPTIDE1,1:R3-7:R3|PEPTIDE1,PEPTIDE1,1:R1-14:R2$$$V2.0)	–	–	–	–	–	–	–	–	inhibition [3]: Active
CCC1NC(=O)[C@H](Cc2ccc(O)cc2)NC(=O)[C@@H]2CSSC[C@H](NC(=O)[C@H]([C@@H](C)CC)NC(=O)[C@@H]3CCCN3C(=O)[C@@H]3CCCN3C(=O)[C@H](Cc3ccc(O)cc3)NC(=O)[C@H](CO)NC1=O)C(=O)N[C@@H](CC(N)=O)C(=O)N1CCC[C@H]1C(=O)N[C@@H](CC(N)=O)C(=O)NCC(=O)N[C@@H]([C@@H](C)O)C(=O)N2 (stereo partly drawn) (HELM PEPTIDE1{C.N.P.N.G.T.C.Y.[CCC(N[*:1])C(=O)[*:2]].S.Y.P.P.I}$PEPTIDE1,PEPTIDE1,1:R3-7:R3|PEPTIDE1,PEPTIDE1,1:R1-14:R2$$$V2.0)	–	> 10 µM	> 10 µM	> 10 µM	> 10 µM	7 nM	90 to 95%	3.2 nM	inhibition [3]: Active; IC50 (Chymotrypsin): > 10 µM
CCC1NC(=O)[C@H](Cc2ccc(O)cc2)NC(=O)[C@@H]2CSSC[C@H](NC(=O)[C@H]([C@@H](C)CC)NC(=O)[C@@H]3CCCN3C(=O)[C@@H]3CCCN3C(=O)[C@H](Cc3ccc(O)cc3)NC(=O)[C@H](CO)NC1=O)C(=O)N[C@@H](CC(N)=O)C(=O)N1CCC[C@H]1C(=O)N[C@@H](CC(N)=O)C(=O)NCC(=O)N[C@@H](Cc1ccc(-c3ccccc3)cc1)C(=O)N2 (stereo partly drawn) (HELM PEPTIDE1{[O=C([C@H](Cc1ccc(-c2ccccc2)cc1)N[*:1])[*:2]].C.Y.[CCC(N[*:1])C(=O)[*:2]].S.Y.P.P.I.C.N.P.N.G}$PEPTIDE1,PEPTIDE1,2:R3-10:R3|PEPTIDE1,PEPTIDE1,1:R1-14:R2$$$V2.0)	–	> 10 µM	> 10 µM	> 10 µM	> 10 µM	17 nM	90 to 95%	24 nM	IC50 (Chymotrypsin): > 10 µM; inhibition [5]: Active
CCCC1NC(=O)[C@H](Cc2ccc(O)cc2)NC(=O)[C@@H]2CSSC[C@H](NC(=O)[C@H]([C@@H](C)CC)NC(=O)[C@@H]3CCCN3C(=O)[C@@H]3CCCN3C(=O)[C@H](Cc3ccc(O)cc3)NC(=O)[C@H](CO)NC1=O)C(=O)N[C@@H](CC(N)=O)C(=O)N1CCC[C@H]1C(=O)N[C@@H](CC(N)=O)C(=O)NCC(=O)N[C@@H](Cc1ccc(-c3ccccc3)cc1)C(=O)N2 (stereo partly drawn) (HELM PEPTIDE1{[O=C([C@H](Cc1ccc(-c2ccccc2)cc1)N[*:1])[*:2]].C.Y.[CCCC(N[*:1])C(=O)[*:2]].S.Y.P.P.I.C.N.P.N.G}$PEPTIDE1,PEPTIDE1,2:R3-10:R3|PEPTIDE1,PEPTIDE1,1:R1-14:R2$$$V2.0)	–	> 5 µM	> 10 µM	> 10 µM	> 10 µM	6.1 nM	90 to 95%	16 nM	Ki (Chymotrypsin): 463 nM
CCC1NC(=O)[C@H](Cc2ccc(O)cc2)NC(=O)[C@@H]2CSSC[C@H](NC(=O)[C@H]([C@@H](C)CC)NC(=O)[C@@H]3CCCN3C(=O)[C@@H]3CCCN3C(=O)[C@H](Cc3ccc(O)cc3)NC(=O)[C@H](CO)NC1=O)C(=O)N[C@@H](CC(N)=O)C(=O)N1CCC[C@H]1C(=O)N[C@@H](CC(N)=O)C(=O)NCC(=O)N[C@@H](CCCCNC(=O)OCc1ccccc1Cl)C(=O)N2 (stereo partly drawn) (cyclo(CNPNGK(ClZ)CY[ξAbu]SYPPI); disulfide 1-7)	–	–	–	–	–	–	–	–	inhibition [5]: Active
